Compound activity from PubChem.
Hits are enriched below; roughly 0.55% of the tested compounds scored in any of these assays.
OXTR agonist: human OXTR agonists, primary screen, fluorescence, CHO-OTR cells, Fluo-8 calcium; Fluo-8 calcium fluorescence; normalized: DMSO 0%, oxytocin 100%; activation, % at 3 µM; 0.32% of 320,000 active;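 active = activation above the mean of all tested compounds plus 3 SD, cutoff set per screening run, cut at about 20% in these data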;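 also: peak over basal fluorescence ratio from a 100 s FLIPR kinetic read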
TRPML3 ag: human TRPML3 channel agonists, primary screen, cell-based, HEK293 TRPML3-YFP, Fluo-8 calcium fluorescence, 3 µM. 100% = the carbachol control signal. activation, % at 3 µM. 0.29% of 220,000 active;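 active = activation above its plate's cutoff, the mean activation of the plate's test wells plus 3 SD, cut at about 12% in these data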;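 also: 0% = DMSO only wells and 100% = carbachol wells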
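Test system – HEK293 line with stable expression of human TRPML3-YFP channel · Control set – carbachol 87 µM final as high control (100%), DMSO as low control (0%) · Signal – Fluo-8 calcium dye fluorescence, ex 470-495, em 515-575 nm · Incubation – 1-h 37 °C dye load, 5-s basal, 120-s post-compound reads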
OXTR potentiate: human OXTR potentiators, primary screen, fluorescence, CHO-OTR cells, Fluo-8 calcium; Fluo-8 calcium fluorescence, potentiator mode; 0% = oxytocin EC15, 100% = EC100; activation, % at 3 µM; 0.061% of 320,000 active; AID 2445, 2010;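 active = activation above that plate's cutoff, the mean activation of tested compounds plus 3 SD, cut at about 6.6% in these data, passing the limit was not always enough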;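 also: 100% uses oxytocin at 75 nM as the full agonist control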
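test system = CHO-OTR cells, human receptor | compound = single-point 3.0 µM | schedule = 6 min compound pre-incubation at room temperature, 100 s kinetic read | signal = Fluo-8 no-wash calcium dye fluorescence, excitation 470-495 nm, emission 515-575 nm | repeats = single well per compound, singlicate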
V1aR counter: agonists of human V1a receptor, primary screen, counter-screen for OXTR agonist project, fluorescence, CHO-V1R cells. activation, % at 3 µM. Fluo-8 calcium fluorescence, agonist mode; 0% DMSO, 100% 3 nM vasopressin. 0.25% of 320,000 active. Vasopressin V1a receptor (Homo sapiens), P37288. AID 2797, 2010;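 active = activation above the mean activation of all tested compounds plus 3 SD, per screening run, cut at about 20% in these data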;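 also: signal is peak over basal fluorescence ratio across a 100 second FLIPR read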
Target sequence (P37288 whole entry, looked up): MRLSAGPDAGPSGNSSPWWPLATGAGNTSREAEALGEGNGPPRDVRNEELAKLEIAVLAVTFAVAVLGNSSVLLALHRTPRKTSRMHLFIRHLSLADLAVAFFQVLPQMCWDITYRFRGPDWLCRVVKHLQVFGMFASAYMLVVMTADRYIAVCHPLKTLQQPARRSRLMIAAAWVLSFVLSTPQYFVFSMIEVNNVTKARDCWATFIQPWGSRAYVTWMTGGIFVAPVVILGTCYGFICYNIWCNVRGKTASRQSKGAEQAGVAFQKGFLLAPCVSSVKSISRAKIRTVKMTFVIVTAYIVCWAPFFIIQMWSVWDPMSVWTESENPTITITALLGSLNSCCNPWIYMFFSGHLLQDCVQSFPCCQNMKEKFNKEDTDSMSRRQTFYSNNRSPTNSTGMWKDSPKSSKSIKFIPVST
zfTRPN1 agonist: zebrafish TRPN1 channel agonists, primary screen, cell-based, HEK293, calcium fluorescence; activation, % at 3 µM; HEK293 zebrafish TRPN1-YFP, Fluo-8 calcium fluorescence; 100% = response to 87 µM carbachol; 0.18% of 220,000 active; transient receptor potential cation channel N1 (TRPN1/NompC), Danio rerio;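 active = activation above its plate's cutoff, the mean activation of test wells on that plate plus 3 SD, cut at about 19% in these data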;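 also: 0% = DMSO alone and 100% = 87 µM carbachol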
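Material – zebrafish TRPN1-YFP in HEK293 cells · Doses – 3 µM single point · Schedule – dye 1 h 37 °C plus 30 min RT · Signal – Fluo-8 calcium fluorescence, excitation 470-495 nm, emission 515-575 nm · Read-out – % activation versus carbachol response · Control set – carbachol high, DMSO low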
OXTR agonist cf: human OXTR agonists, confirmation, fluorescence, CHO-OTR cells, triplicate | activation, % at 3 µM | 20% of 390 active | shares compounds with OXTR agonist | Fluo-8 calcium fluorescence, agonist;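 active = mean activation above about 20% derived from the earlier single-dose screen, limit read from the data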;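 also: peak over minimum fluorescence ratio per well during a 100 second FLIPR read; 0% = DMSO alone and 100% = oxytocin high control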
V1R ag counter 3x: V1a receptor agonists, calcium signal, counter-screen for OXTR agonist project, triplicate, fluorescence, CHO-V1R cells | shares compounds with OXTR agonist | 10% of 390 active | activation, % at 3 µM | Fluo-8 calcium fluorescence;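 active = mean activation over triplicate exceeds the hit threshold set in the earlier primary screen, cut at about 20% in these data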;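 also: peak over basal fluorescence ratio within a 100 second read; 0% = DMSO alone and 100% = 3 nM vasopressin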
An asterisk follows results filed as active; . = not tested or not shown.

SMILES	OXTR agonist	TRPML3 ag	OXTR potentiate	V1aR counter	zfTRPN1 agonist	OXTR agonist cf	V1R ag counter 3x
COc1cc(/C=C2\SC(=S)N(NC(=O)c3cccnc3)C2=O)ccc1O	10.7	7.1	-6.8	14.2	10.4	.	.
CCOc1ccc(NS(=O)(=O)c2ccc(C(=O)N3CCCCCC3)cc2)cc1	15.1	.	-24.4	16.8	.	.	.
Cc1ccc(NS(=O)(=O)c2ccc(C(=O)NCC(c3ccco3)N3CCCCC3)cc2)cc1 (centres undefined)	24.3*	.	-17.1	15.8	.	23.6*	12.3
COc1ccc(N(C)S(=O)(=O)c2cccc(C(=O)OCC(=O)c3c(N)n(C)c(=O)n(C)c3=O)c2)cc1	12.7	.	-9.7	11.0	.	.	.
Cc1ccc(-n2ncc3c2CC(C)(C)CC3NC(=O)C2CCOCC2)cc1 (centres undefined)	0.1	.	-1.6	8.2	.	.	.
CC(C)C(=O)Nc1cc2c3c(c1)CCN3C(=O)CC2	-0.2	.	-5.6	0.1	.	.	.
CCCCc1ncc(CN2CCC(CC3CCCCO3)(C(=O)OCC)CC2)[nH]1 (centres undefined)	-1.0	0.5	-11.2	-0.2	-1.1	.	.
COc1ccccc1-[n+]1c(C)cc(/C=C2\Sc3ccccc3N2C)cc1C	25.5*	11.8*	-14.1	12.1	26.0*	26.0*	25.6*
CC#CC(=O)N1CCC(CCC(=O)N(C)Cc2ccccc2)CC1	0.2	.	6.9	0.5	.	.	.
O=CN1CCCN(Cc2nc(-c3cccc(Cl)c3)no2)CC1	1.2	1.3	-5.1	2.8	0.8	.	.
Oc1ccccc1CNc1cnc2ccccc2c1	22.1*	1.2	-13.6	12.9	2.9	13.0	12.6
CCCC(=O)c1ccc(N2CCN(C(=O)c3ccccc3)CC2)c(F)c1	10.3	2.8	-20.9	8.0	4.7	.	.
O=C(Cc1cccs1)N(Cc1ccco1)C1(C(=O)NC2CCCC2)CCCCC1	20.1*	-0.3	-19.2	5.8	-2.3	-0.5	0.0
Cc1cc(C)c2c(=O)n(CC(=O)Nc3ccc(Br)c(C)c3)sc2n1	37.4*	5.7	-11.8	20.1	3.7	10.4	6.6
COCCn1c(-c2ccc3ccccc3c2)nc2c1c(=O)[nH]c(=O)n2CC(C)C	-2.4	.	1.8	-1.4	.	.	.
CCCC(=O)c1ccc(N2CCN(C(=O)c3ccccc3Br)CC2)c(F)c1	19.6*	3.6	-19.5	8.3	6.9	5.7	7.2
Cc1c(NC(=S)NC(=O)Cc2ccccc2)cccc1C(=O)O	-0.4	0.8	-4.1	-0.1	0.6	.	.
O=C(NNC(=O)c1ccc[nH]1)c1cccc(C(F)(F)F)c1	-0.8	.	-7.4	-0.6	.	.	.
O=C(COC(=O)c1cc(S(=O)(=O)N2CCCC2)ccc1O)Nc1ccc(SC(F)F)cc1	21.1*	.	-10.7	16.6	.	15.2	12.8
CCOc1cc(/C=C2\SC(=S)N(NS(=O)(=O)c3ccc(C)cc3)C2=O)ccc1O	13.5	.	-14.3	16.5	.	.	.
O=[N+]([O-])c1ccc(Oc2ccc(Oc3ccc(C(F)(F)F)cn3)cc2)nc1	-3.4	0.2	-16.2	8.2	-0.8	.	.
Cc1ccc(C2=NN(S(=O)(=O)c3ccccc3)C(c3ccco3)C2)cc1 (centres undefined)	-0.5	.	1.5	0.7	.	.	.
CC1(c2ccc([N+](=O)[O-])cc2)NC(=O)N(CC(=O)Nc2cccnc2Cl)C1=O (centres undefined)	20.7*	.	-15.0	17.8	.	8.2	9.4
Cc1cc(C)c2c(=O)n(CC(=O)Nc3cccc(Cl)c3C)sc2n1	41.6*	10.9	-9.9	18.5	21.4*	20.0*	21.0*
CC(C)c1c(C(=O)N/N=C/c2cccs2)nnn1-c1nonc1N	19.7*	.	-7.6	14.3	.	8.4	9.5
SMILES	OXTR agonist	TRPML3 ag	OXTR potentiate	V1aR counter	zfTRPN1 agonist	OXTR agonist cf	V1R ag counter 3x
C[C@H]1O[C@H](O[C@H]2[C@H](O)[C@@H](O)[C@@H](O[C@H]3[C@H](O)[C@@H](O)C(O)O[C@@H]3CO)O[C@@H]2CO)[C@H](O)[C@@H](O)[C@@H]1N[C@H]1C=C(CO)[C@@H](O)[C@H](O)[C@H]1O (some centres undefined)	0.0	-0.9	-0.4	0.0	-1.2	.	.
CCOC(=O)C(NC(=O)c1ccccc1)=C(C)C	-0.9	0.7	-4.1	0.2	-0.5	.	.
COc1cccc(NC(=O)Nc2nc(SC(C)(C)C)ns2)c1	23.4*	.	-25.8	18.2	.	13.1	11.0
CCOc1ncccc1C(=O)OCC(=O)NCCc1ccc(OC)cc1	-0.2	-0.2	-2.6	0.0	-0.9	.	.
Cc1ccnc(N/C=C(\C#N)c2nc(-c3cccc(Br)c3)cs2)c1	30.9*	2.2	-8.9	19.7	4.5	127.8*	161.6*
CC1=NN(c2ccccc2)C(=O)/C1=C/N(C)C	0.0	1.1	-2.1	-0.7	0.5	.	.
O=C(Nc1cccc(F)c1)Nc1cccc(Cl)c1	19.9*	.	-24.7	12.6	.	4.5	5.7
CCOC(=O)/C(C#N)=C/Nc1ccccc1NS(=O)(=O)c1cccc(C(C)=O)c1	49.8*	0.1	-1.1	1.6	0.3	0.7	1.0
CCCc1nnc(NC(=O)Cn2c(=O)sc3ccccc32)s1	21.0*	1.5	-8.7	10.7	2.2	8.3	5.4
COc1ccc(C(CCN2CCCCC2)c2c(OC)cc(OC)c3c(-c4ccccc4)cc(=O)oc23)cc1 (centres undefined)	21.2*	.	-16.3	16.4	.	9.3	6.8
CCOC(=O)C1=C(COC(=O)C(C)(C)Oc2ccc(Cl)cc2)NC(=O)NC1C (centres undefined)	-0.3	.	-7.1	0.3	.	.	.
CCC1Sc2ccc(S(=O)(=O)Nc3ccc(OC)c(OC)c3)cc2NC1=O (centres undefined)	7.3	.	-23.0	6.5	.	.	.
CN(C)S(=O)(=O)N1C(=O)c2ccccc2C1=O	1.0	0.6	-3.8	0.7	0.3	.	.
N#C/C(=C\c1ccc(N2CCOCC2)o1)c1nc2ccccc2[nH]1	42.8*	1.8	-22.8	15.6	2.0	176.5*	259.2*
COCCCN1C(=O)c2ccc(C(=O)OCC(=O)N3CCN(c4ccccc4)CC3)cc2C1=O	0.1	.	-2.6	3.1	.	.	.
CCN(CC)CCNc1ncnc2c1[nH]c1ccc(OC)cc12	-0.4	0.4	0.6	-1.2	2.1	.	.
CCOc1ccc(C(=O)OCC(=O)N(Cc2ccccc2)Cc2ccccc2)cc1OC	0.3	.	-7.7	1.4	.	.	.
